Measured values collected from several papers.
Target: Estrogen receptor (ESR1, Homo sapiens, UniProt P03372)
One construct used (P03372 1-595): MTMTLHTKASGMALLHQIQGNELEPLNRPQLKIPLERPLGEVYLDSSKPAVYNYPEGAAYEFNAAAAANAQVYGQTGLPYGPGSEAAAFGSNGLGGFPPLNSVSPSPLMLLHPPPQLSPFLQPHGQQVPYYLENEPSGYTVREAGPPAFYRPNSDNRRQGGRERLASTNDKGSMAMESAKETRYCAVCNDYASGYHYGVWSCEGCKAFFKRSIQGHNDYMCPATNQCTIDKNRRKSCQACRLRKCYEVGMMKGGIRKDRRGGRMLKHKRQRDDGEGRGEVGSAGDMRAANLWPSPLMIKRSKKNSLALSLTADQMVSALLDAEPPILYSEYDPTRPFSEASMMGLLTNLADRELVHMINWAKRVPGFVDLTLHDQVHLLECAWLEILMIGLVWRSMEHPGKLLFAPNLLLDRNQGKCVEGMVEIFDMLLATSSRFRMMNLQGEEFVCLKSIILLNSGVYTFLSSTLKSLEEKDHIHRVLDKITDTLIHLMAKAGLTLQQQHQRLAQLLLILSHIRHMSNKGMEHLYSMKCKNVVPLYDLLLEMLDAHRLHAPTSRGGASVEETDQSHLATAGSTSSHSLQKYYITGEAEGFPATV

`COCc1c(-c2cc3cc(C)cc(OC)c3s2)c2c(N)ncnn2c1CN1CCNC(=O)C1` has an inhibition of 6% (ligand displacement; radioligand; 10 µM).
`C[C@H](C(=O)N[C@H]1COc2ccccc2[C@@H]1S(C)(=O)=O)c1ccc(F)cc1` has an inhibition of 7% (cell-free assay; 10 µM).
`CC(C)N1CCC[C@H]1CNC(=O)c1cn(C2CCCC2)c(=O)c2c1c1ccccc1n2C` has an inhibition of 15% (ligand displacement; radioligand; 10 µM).
`COc1ccc(S(=O)(=O)N2CCCCC2)cc1C` has an inhibition of under 30% (ligand displacement; radioligand; 10 µM).
With `Clc1cccc(-c2cccc(Cl)c2)c1` the Emax was under 20% (reporter gene; agonist; luciferase).
`O=C(Nc1cccnn1)N1CCN([C@@H]2CCOc3cc(C(F)(F)F)ccc32)CC1` gave an inhibition of 0% (cell-free assay; 20 µM).
For `Clc1ccc(-c2cc(Cl)ccc2Cl)cc1`, the Emax was under 20% (reporter gene; agonist; luciferase).
For `c1ccc(C(NCCNC(c2ccccc2)c2ccccc2)c2ccccc2)cc1`, the inhibition was 63% (cell-free assay; 10 µM).
